Ecoli WT expand = growth inhibitors of E. coli BW25113 wild type; OD600 absorbance; growth inhibition, % at 100 µM; hit rate 0.15% among 98,000;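 active means growth inhibition above about 50% at one test dose, limit read from the data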;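 further: growth measured after 20 h incubation at 37 °C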
Mac1 fbg inh = inhibitors of human CD11b/CD18 binding to fibrinogen; inhibition, % at 10 µM; hit rate 0.54% among 93,000; K562 CD11b/CD18 adhesion to fibrinogen, ATPlite luminescence; Mn2+ added to activate the integrin;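 active means primary inhibition of 50% or more at 10 µM, then 40% or more on retest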
Target sequence (P05107 whole entry, looked up, other chains not shown): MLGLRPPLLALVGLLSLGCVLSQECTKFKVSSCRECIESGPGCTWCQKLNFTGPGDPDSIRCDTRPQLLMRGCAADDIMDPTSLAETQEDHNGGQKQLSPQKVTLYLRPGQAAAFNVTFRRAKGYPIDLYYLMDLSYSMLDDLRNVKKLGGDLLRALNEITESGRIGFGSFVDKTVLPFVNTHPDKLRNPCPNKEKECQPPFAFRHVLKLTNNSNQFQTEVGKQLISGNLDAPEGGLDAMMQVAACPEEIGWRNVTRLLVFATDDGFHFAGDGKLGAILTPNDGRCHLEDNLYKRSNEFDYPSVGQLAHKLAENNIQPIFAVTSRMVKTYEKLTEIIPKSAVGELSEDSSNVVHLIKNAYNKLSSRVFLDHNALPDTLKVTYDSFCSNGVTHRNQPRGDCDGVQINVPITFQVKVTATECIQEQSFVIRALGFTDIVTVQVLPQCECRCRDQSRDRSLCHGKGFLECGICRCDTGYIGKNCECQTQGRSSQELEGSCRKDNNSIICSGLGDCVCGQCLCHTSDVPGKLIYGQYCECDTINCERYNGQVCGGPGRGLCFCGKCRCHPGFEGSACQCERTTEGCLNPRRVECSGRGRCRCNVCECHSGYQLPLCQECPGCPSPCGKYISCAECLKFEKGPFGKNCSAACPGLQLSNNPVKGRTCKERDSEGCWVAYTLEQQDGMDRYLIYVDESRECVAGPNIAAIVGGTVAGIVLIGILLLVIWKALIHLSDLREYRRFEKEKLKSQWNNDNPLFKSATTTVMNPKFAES
CD11b adhes enh = enhancers of human CD11b/CD18 binding to fibrinogen. K562 CD11b/CD18 adhesion to fibrinogen, ATPlite luminescence. AID 1499. hit rate 0.07% among 93,000. activation, % at 10 µM;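 active means 10 µM primary screen giving 50% or more activity, confirmed by 40% or more on retest at that dose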
Phagocyt inh = blocks phagocytosis by macrophages; hit rate 0.07% among 110,000; inhibition, % at 5 µM; J774A.1 macrophage IgG-bead phagocytosis, imaging;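 active means inhibition above the mean of the plate negative controls plus 5 SD, cut at about 13% in these data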;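 further: phagocytic index as fraction of beads internalized from green versus red external bead signal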
Ecoli tolC = blocks growth of E. coli BW25113 tolC mutant | OD615 | growth inhibition, % at 10 µM (by protocol) | hit rate 2.2% among 65,000;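 active means growth inhibition at or above a cutoff equal to the mean over every tested compound plus 3 SD, cut at about 60% in these data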;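 further: growth measured after 20 h incubation at 37 °C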
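Assay system: tolC-deleted E. coli BW25113. Medium: kanamycin-containing LB broth (50 µg/mL). Dosing: 10 µM final, single dose. Timing: bacterial growth with compound for 20 h at 37 °C. Detection: A615 absorbance measurement. Read-out basis: growth inhibition in percent.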
Hits are given with their value; i = inactive; nt = no result shown; [ ] = dose if it differs, or a comment. Many of the other results were omitted from the sample, so hits are more common in it than they were.

SMILES	Ecoli WT expand	Mac1 fbg inh	CD11b adhes enh	Phagocyt inh	Ecoli tolC
COc1ccc(NC(=S)Nc2cccc(S(=O)(=O)N3CCCCC3)c2)cc1	nt	nt	nt	i	nt
Cc1nc2c(C(=O)NCCC3=CCCCC3)c[nH]n2c(=O)c1Cl	i	i	i	i	79
C=CCOc1ccc(/C=N/O)cc1Cl	nt	nt	nt	i	nt
COCCN1CSC(=S)N(Cc2ccco2)C1	62.0	i	i	i	i
O=C(COn1nnc2ccc(C(F)(F)F)cc21)Nc1nnc(-c2ccccc2)o1	i	i	i	i	100
COc1ccc(S(=O)(=O)NCc2cccs2)cc1	i	i	i	i	nt
CCOC(=O)C1C(c2cccc(F)c2)NC(=S)NC1(O)C(F)(F)F (centres undefined)	nt	nt	nt	i	nt
On1nnc2ccc3ccccc3c21	nt	nt	nt	i	nt
CC(C)c1ccc(Nc2nc(NCc3ccco3)nc(N3CCOCC3)n2)cc1	i	i	i	i	66.0
COC(=O)c1[nH]c2ccccc2c1NC(=O)CN1CCN(c2cccc(OC)c2)C(C)C1 (centres undefined)	i	i	i	i	77.4
Cc1ccc(-c2cc(C(F)F)n3ncc(C(=O)Nc4c(C)nn(Cc5ccccc5Cl)c4C)c3n2)cc1	i	nt	nt	nt	nt
COc1ccc(NC(=S)NN(C)C(=S)Nc2ccc(OC)cc2)cc1	nt	nt	nt	i	nt
O=C(NCc1ccc2c(c1)OCO2)c1ccc(-c2ccc(Cl)cc2)o1	i	i	i	i	79
O=C1NC(=S)SC1=C1CCCCCC1	i	59	i	nt	i
CCCCCCCCCCCCCCCC[n+]1cccc2ccccc21	nt	106.0	i	i	nt
c1ccc(-c2csc(N3CCN(c4ccccn4)CC3)n2)cc1	i	i	i	i	88
O=C(COc1ccccc1Br)c1ccc(O)cc1O	i	i	i	i	70
O=C1CN(c2nc(-c3ccccc3)c3cc(Cl)ccc3n2)c2ccccc2N1	nt	nt	nt	i	nt
Cc1cccc(C)c1NC(=O)COn1nnc2ccc(C(F)(F)F)cc21	nt	nt	nt	i	nt
O=C(NCc1ccccc1)c1sc(=S)n2c1[nH]c(=O)c1ccccc12	i	103	i	i	nt
CC1=NN(C(=O)c2ccc(Br)cc2)C(O)(C(F)(F)OC(F)(F)F)C1 (centres undefined)	i	93	i	i	nt
CCOc1cc(CNn2cn[nH]c2=S)cc(Cl)c1OCc1ccccc1F	nt	i	i	i	nt
O=C1CCCC(=O)C1=C1SCCS1	nt	nt	nt	i	nt
CC1(C)C(=O)OC(c2cc(Br)ccc2O)C(C)(C)C1=O (centres undefined)	nt	i	i	i	63
O=C(NC1CCCC1)C(c1ccc(F)cc1)N(Cc1ccccc1Cl)C(=O)CCl (centres undefined)	nt	nt	nt	i	nt
SMILES	Ecoli WT expand	Mac1 fbg inh	CD11b adhes enh	Phagocyt inh	Ecoli tolC
COc1ccc(NC(=O)c2cncc(Br)c2)cc1S(=O)(=O)N1CCCCC1	nt	nt	nt	i	nt
Cn1cnnc1SCC(=O)NN(c1ccccc1)c1ccccc1	nt	nt	nt	27[artifact]	nt
N#Cc1nc(Cc2cccc3ccccc23)oc1NCCCN1CCOCC1	i	i	i	i	i
CC(=O)Nc1nc2ccccc2n1Cc1ccccc1C	i	i	i	i	98
O=C1Nc2ccccc2N(O)N1c1ccc(S(=O)(=O)N2CCCCCC2)cc1	nt	nt	nt	i	nt
Clc1ccc(OCCn2ccnc2)c(Cl)c1	i	nt	nt	i	i
CN(C)c1ccc(/C=N/n2ncc3ccccc32)cc1	i	i	i	i	61.5
CCCCNC(=O)c1nc2ncc(Br)cn2n1	i	i	i	193	i
COCc1nnc(NC(=O)c2ccc(S(=O)(=O)N3CCCCCC3)cc2)o1	i	nt	nt	nt	74
Cn1c(=O)c(C(=O)c2ccccc2)nc2ccccc21	i	i	i	i	i
O=C(CSc1nnc2scc(-c3ccccc3)n12)Nc1nsc(-c2ccccc2)n1	i	i	i	i	62
C/C(=N\NC(=O)c1cccc(Cl)c1)C1C(=O)c2ccccc2C1=O	nt	nt	nt	i	nt
Cc1ccc(C(=O)N2CCN(c3cccc(Cl)c3)CC2)cc1C	i	i	i	i	68
Cc1nc([N+](=O)[O-])nn1C12CC3CC(CC(Cl)(C3)C1)C2	nt	nt	nt	i	nt
CCc1c(C)nc2cc(-c3cc(OC)cc(OC)c3)nn2c1N1CCCC1	i	i	i	i	75
CN(C)c1ccc(NC(=O)CSc2nc3ccccc3c(=O)n2C2CCCCC2)cc1	i	i	i	i	i
COc1cc(OC)cc(C(=O)NCC(=O)OCC(=O)C(C)(C)C)c1	nt	nt	nt	i	nt
C=CCn1c(NC(=O)c2ccccc2Cl)c(C#N)c2nc3ccccc3nc21	i	97	i	i	84
O=C1C2CSCN2C(=O)CN1CCCN1CCN(C(c2ccccc2)c2ccccc2)CC1 (centres undefined)	nt	nt	nt	i	nt
CC1=C(C(=O)OC2CCCCCCC2)C(c2cccc(O)c2)NC(=O)N1 (centres undefined)	i	nt	nt	i	65
Cc1cc(OCC(=O)Nc2ccncc2)c(C)cc1Br	i	98.0	i	i	nt
CCc1nccn1C(=O)c1cnn2c(C(F)F)cc(-c3ccccc3)nc12	i	i	i	i	nt
Clc1ccc(Nc2nc(NCCN3CCOCC3)nc(N3CCOCC3)n2)cc1	i	nt	nt	i	i
COc1ccc(/C=N/NC(=O)CSCC(=O)Nc2ccccc2)cc1OC	i	i	i	i	nt
CC/C(=N\NC(=O)C(N)=O)c1ccccc1O	nt	nt	nt	i	nt
SMILES	Ecoli WT expand	Mac1 fbg inh	CD11b adhes enh	Phagocyt inh	Ecoli tolC
O=C(Cc1nc2ccccc2s1)c1ccc(O)cc1O	i	i	i	i	i
COc1cc(-c2nc(-c3cccc(C)c3)no2)cc(OC)c1OC	nt	nt	nt	nt	67
CCS(=O)(=O)NCc1csc(C)n1	i	i	i	i	i
Cc1ccc(S(=O)(=O)N(Cc2ccc(F)cc2)Cc2ccco2)cc1	i	i	i	i	66
c1ccc(CCn2c(C3CC3)nc3ccccc32)cc1	i	i	i	i	nt
Cc1nn(C)c(C)c1/C=N/NC(=O)CCn1nc(C)c([N+](=O)[O-])c1C	nt	nt	nt	i	nt
Cc1ccc(Nc2cc(C)nn2-c2nc(C)cc(=O)[nH]2)cc1	77	nt	nt	nt	100
O=c1cc(CNc2ccc(Br)cc2)nc2sccn12	nt	nt	nt	i	nt
COc1ccc(C2Nc3ccccc3C(=O)N2O)cc1CN1CCOCC1 (centres undefined)	nt	nt	nt	i	nt
CCc1c(C)nc2cc(-c3ccc(OC)c(OC)c3)nn2c1N1CCCC1	i	i	i	i	i
CCCCCOC(=O)c1ccc(NC(=O)c2ccco2)cc1	i	i	i	i	98.6
Cc1ccc(NC(=O)C2Cc3ccccc3CN2C(=O)c2ccccc2)cc1Cl (centres undefined)	nt	nt	nt	i	nt
O=C(COc1ccccc1)Nc1nnc(-c2ccc(Cl)s2)o1	55.0	i	i	i	95.8
C=CCn1c(C)cc(C(=O)COC(=O)[C@@H](NC(=O)c2ccccc2Cl)C(C)C)c1C	nt	79	i	i	nt
COC(=O)c1ccc(CSc2nc3ccccc3o2)cc1	i	i	i	i	65

Source: PubChem BioAssay
